Where two headings read alike, the source gives them in different places.
What was measured:
Safety and tolerability = format: in vivo, human; details: for tolerability: 150 mg once daily for 14 days, regardless of HI
Method in brief: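 Adverse events were monitored continuously and graded with the Division of AIDS toxicity scale. Hematology, clinical chemistry, urinalysis and 12-lead ECG were done at screening, baseline (Day –1), Day 14 and Day 28, with hematology and chemistry also at Day 7. Physical exams ran through follow-up (Day 28, or Day 35 for hepatic impairment). Data were summarised descriptively without formal statistical testing.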

P-glycoprotein = details: cited from earlier work
[1] = tested on: I-FABP, flagellin, LBP, sCD14; format: in vivo, human; details: within each group
Method in brief: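 Participants with mild or moderate hepatic impairment and matched normal-function controls received a single-tablet 150 mg oral test compound, dosed over 14 days. I-FABP, flagellin, LBP and sCD14 were quantified by ELISA, following kit instructions, in plasma from Day 1 (predose), Day 7 and Day 14. Results were summarised by day as medians, IQR and change from baseline, using Wilcoxon tests.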

[2] = format: in vivo, human; details: for CL/F / AUC / AUC(0-inf) / Cmax / concentration at 14 day / Tmax / Vd/F / half-life: geometric mean (SD); for AUC / AUC(0-inf) / Cmax / concentration at 14 day / Tmax / Vd/F / half-life: human, plasma, oral; for AUC: AUC0–τ; for AUC(0-inf): AUC0–∞; for concentration at 14 day: Cmin; for Vd/F: Vz/F; for time to steady-state conditions: predose samples
Method in brief: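 Plasma sampled on Days 1 and 14 predose and 0.5–24 h postdose, plus predose on Days 3, 5, 7, 10, 13, 16. Blood kept on ice, spun 2,000g 15 min at 5°C within 45 min, and plasma stored at –70°C. Extraction was by protein precipitation with internal standard. Parameters came from noncompartmental analysis. ANOVA on ln-transformed Cmax, Cmin and AUC0–τ gave geometric mean ratios with 90% CIs versus matched controls.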

[3] = cited from earlier work
[4] = cited from earlier work; remark: listed apart in the source
CYP3A4 [5] = details: cited from earlier work
CYP3A4 [6] = details: cited from earlier work; remark: listed apart in the source
[7] = cited from earlier work; remark: listed apart in the source
CCR2 = CCR2 (Homo sapiens, UniProt P41597); experiment: CCR2 antagonist activity: plasma CCR2 ligand; format: in vivo; details: across all groups, P < 0.05
Chain of CCR2 (P41597 whole entry): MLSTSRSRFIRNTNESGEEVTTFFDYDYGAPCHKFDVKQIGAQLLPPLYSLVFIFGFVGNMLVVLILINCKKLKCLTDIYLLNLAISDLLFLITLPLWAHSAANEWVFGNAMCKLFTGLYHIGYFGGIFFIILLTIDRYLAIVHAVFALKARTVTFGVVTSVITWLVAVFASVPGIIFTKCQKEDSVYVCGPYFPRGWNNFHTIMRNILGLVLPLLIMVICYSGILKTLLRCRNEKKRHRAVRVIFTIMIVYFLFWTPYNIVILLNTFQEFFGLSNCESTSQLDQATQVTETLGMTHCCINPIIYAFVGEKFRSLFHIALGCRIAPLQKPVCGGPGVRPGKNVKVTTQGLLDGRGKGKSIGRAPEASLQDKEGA
Method in brief: (§1)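 Adults with mild or moderate hepatic impairment and matched controls with normal hepatic function were given an oral 150 mg tablet of the test compound over 14 days. Plasma was sampled on Day 1 (predose), Day 7 and Day 14. CCL2, CCL3 and CCL4 were measured by Luminex multiplex and CCL5 by ELISA. Medians, IQR and change from baseline were reported, with Wilcoxon tests.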

CYP2C8 = details: cited from earlier work
CCR5 = CCR5 (Homo sapiens, UniProt P51681); experiment: CCR5 antagonist activity: plasma CCR5 ligand; format: in vivo; details: for CCL4 median fold-change: P < 0.05
Chain of CCR5 (P51681 whole entry): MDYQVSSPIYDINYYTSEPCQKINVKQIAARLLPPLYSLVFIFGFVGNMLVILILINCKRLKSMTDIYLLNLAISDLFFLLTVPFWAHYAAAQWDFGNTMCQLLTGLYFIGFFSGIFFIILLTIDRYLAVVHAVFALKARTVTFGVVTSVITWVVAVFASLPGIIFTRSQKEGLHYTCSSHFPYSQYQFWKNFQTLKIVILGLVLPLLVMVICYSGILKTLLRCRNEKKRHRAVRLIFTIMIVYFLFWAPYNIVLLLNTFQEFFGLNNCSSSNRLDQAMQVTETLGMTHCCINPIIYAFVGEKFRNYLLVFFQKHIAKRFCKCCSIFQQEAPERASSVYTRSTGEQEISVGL
Method in brief: as §1

[8] = matched controls (mild) (N = 7)
[9] = matched controls (moderate) (N = 8)
[10] = mild hepatic impairment (N = 8)
[11] = moderate hepatic impairment (N = 8)
[12] = Day 14, mild hepatic impairment
[13] = Day 14, moderate hepatic impairment
[14] = 150 mg, Day 14, 150 mg once daily, matched controls (mild)
[15] = 150 mg, Day 14, 150 mg once daily, matched controls (moderate)
[16] = 150 mg, Day 14, 150 mg once daily, mild hepatic impairment
[17] = 150 mg, Day 14, 150 mg once daily, moderate hepatic impairment

CL/F ([2]; Day 1, 150 mg, matched controls (mild)): 22.1 L/h
CL/F ([2]; Day 1, 150 mg, matched controls (moderate)): 31.7 L/h
CL/F ([2]; Day 1, 150 mg, mild hepatic impairment): 27.1 L/h
CL/F ([2]; Day 1, 150 mg, moderate hepatic impairment): 25.8 L/h
CL/F ([2]; Day 14, 150 mg once daily, matched controls (mild)): 14.4 (1.5) L/h
CL/F ([2]; Day 14, 150 mg once daily, matched controls (moderate)): 25.3 (2.0) L/h
CL/F ([2]; Day 14, 150 mg once daily, mild hepatic impairment): 23.2 (1.9) L/h
CL/F ([2]; Day 14, 150 mg once daily, moderate hepatic impairment): 16.3 (1.3) L/h
AUC0–τ lower than matched controls [2, 12]: 38%
Cmax lower than matched controls [2, 12]: 40%
Cmin lower than matched controls [2, 12]: ~27%
AUC0–τ higher than matched controls [2, 13]: 55%
Cmax higher than matched controls [2, 13]: 29%
Cmin higher than matched controls [2, 13]: ~97%
AUC [2, 14]: 10400 ng·h/mL
AUC [2, 15]: 5940 ng·h/mL
AUC [2, 16]: 6470 ng·h/mL
AUC [2, 17]: 9180 ng·h/mL
AUC(0-inf) [2, 14]: 18900 ng·h/mL
AUC(0-inf) [2, 15]: 11000 ng·h/mL
AUC(0-inf) [2, 16]: 14600 ng·h/mL
AUC(0-inf) [2, 17]: 26100 ng·h/mL
Cmax [2, 14]: 759 ng/mL
Cmax [2, 15]: 469 ng/mL
Cmax [2, 16]: 452 ng/mL
Cmax [2, 17]: 607 ng/mL
concentration at 14 day [2, 14]: 248 ng/mL
concentration at 14 day [2, 15]: 140 ng/mL
concentration at 14 day [2, 16]: 180 ng/mL
concentration at 14 day [2, 17]: 275 ng/mL
Tmax [2, 14]: 5.66 h
Tmax [2, 15]: 4.49 h
Tmax [2, 16]: 5.34 h
Tmax [2, 17]: 4.83 h
Vd/F ([2]; 150 mg, Day 1, 150 mg, matched controls (mild)): 262 L
Vd/F ([2]; 150 mg, Day 1, 150 mg, matched controls (moderate)): 370 L
Vd/F ([2]; 150 mg, Day 1, 150 mg, mild hepatic impairment): 329 L
Vd/F ([2]; 150 mg, Day 1, 150 mg, moderate hepatic impairment): 386 L
Vd/F [2, 14]: 455 L
Vd/F [2, 15]: 816 L
Vd/F [2, 16]: 995 L
Vd/F [2, 17]: 886 L
half-life ([2]; 150 mg, t1/2, Day 1, 150 mg, moderate hepatic impairment): 10.4 h
half-life ([2]; 150 mg, t1/2, Day 14, 150 mg once daily, matched controls (mild)): 22 h
half-life ([2]; 150 mg, t1/2, Day 14, 150 mg once daily, matched controls (moderate)): 22.4 h
half-life ([2]; 150 mg, t1/2, Day 14, 150 mg once daily, mild hepatic impairment): 29.7 h
half-life ([2]; 150 mg, t1/2, Day 14, 150 mg once daily, moderate hepatic impairment): 37.6 h
time to steady-state conditions ([2]; matched controls): 7 to 10 days
time to steady-state conditions ([2]; participants with mild or moderate HI): 10 to 13 days
CCL2 median fold-change (CCR2; Day 7 vs Day 1 (predose)): 4.4–5.5
CCL2 median fold-change (CCR2; Day 14 vs Day 1 (predose)): 4.8–6.0
CCL4 median fold-change (CCR5; after 7 days of treatment vs Day 1 (predose)): 1.8–2.3
CCL4 median fold-change (CCR5; after 14 days of treatment vs Day 1 (predose)): 1.6–2.5
CCL3 levels change during treatment (CCR5; any group): did not change significantly
CCL5 change during treatment (CCR5; matched controls (moderate) only, Day 14 vs Day 1, P = 0.008): increased significantly
SMILES: CCCCOCCOc1ccc(-c2ccc3c(c2)/C=C(/C(=O)Nc2ccc([S@@+]([O-])Cc4cncn4CCC)cc2)CCCN3CC(C)C)cc1 [cenicriviroc]
tolerability (Safety and tolerability): generally well tolerated
tolerability (Safety and tolerability; listed as Cenicriviroc): well tolerated
AST (treatment-emergent Grade 1 elevation) (Safety and tolerability; Day 7, one matched control (moderate), resolved upon continued dosing): 1.3 x ULN
AST (Safety and tolerability; Day 28, another participant with moderate HI, screening 5.9 x ULN): 10.2 x ULN
Participants with any treatment-related AEs (Safety and tolerability; [8]): 3 (42.9) N (%)
Treatment-related AE: Dry mouth (Safety and tolerability; [8]): 2 (28.6) N (%)
Treatment-related AE: Epigastric discomfort (Safety and tolerability; [8]): 0 (0) N (%)
Treatment-related AE: Flatulence (Safety and tolerability; [8]): 0 (0) N (%)
Treatment-related AE: Headache (Safety and tolerability; [8]): 1 (14.3) N (%)
Treatment-related AEs Grade 1 (Safety and tolerability; [8]): 3 (42.9) N (%)
Treatment-related AEs Grade 2 (Safety and tolerability; [8]): 0 (0) N (%)
Treatment-related AEs Grade 3 (Safety and tolerability; [8]): 0 (0) N (%)
Treatment-related AEs Grade 4 (Safety and tolerability; [8]): 0 (0) N (%)
Participants with any treatment-related AEs (Safety and tolerability; [9]): 4 (50.0) N (%)
Treatment-related AE: Dry mouth (Safety and tolerability; [9]): 0 (0) N (%)
Treatment-related AE: Epigastric discomfort (Safety and tolerability; [9]): 0 (0) N (%)
Treatment-related AE: Flatulence (Safety and tolerability; [9]): 1 (12.5) N (%)
Treatment-related AE: Headache (Safety and tolerability; [9]): 1 (12.5) N (%)
Treatment-related AEs Grade 1 (Safety and tolerability; [9]): 4 (50.0) N (%)
Treatment-related AEs Grade 2 (Safety and tolerability; [9]): 0 (0) N (%)
Treatment-related AEs Grade 3 (Safety and tolerability; [9]): 0 (0) N (%)
Treatment-related AEs Grade 4 (Safety and tolerability; [9]): 0 (0) N (%)
Participants with any treatment-related AEs (Safety and tolerability; [10]): 6 (75.0) N (%)
Treatment-related AE: Dry mouth (Safety and tolerability; [10]): 0 (0) N (%)
Treatment-related AE: Epigastric discomfort (Safety and tolerability; [10]): 1 (12.5) N (%)
Treatment-related AE: Flatulence (Safety and tolerability; [10]): 1 (12.5) N (%)
Treatment-related AEs Grade 1 (Safety and tolerability; [10]): 6 (75.0) N (%)
Treatment-related AEs Grade 2 (Safety and tolerability; [10]): 0 (0) N (%)
Treatment-related AEs Grade 3 (Safety and tolerability; [10]): 0 (0) N (%)
Treatment-related AEs Grade 4 (Safety and tolerability; [10]): 0 (0) N (%)
Participants with any treatment-related AEs (Safety and tolerability; [11]): 4 (50.0) N (%)
Treatment-related AE: Dry mouth (Safety and tolerability; [11]): 0 (0) N (%)
Treatment-related AE: Epigastric discomfort (Safety and tolerability; [11]): 1 (12.5) N (%)
Treatment-related AE: Flatulence (Safety and tolerability; [11]): 0 (0) N (%)
Treatment-related AE: Headache (Safety and tolerability; [11]): 1 (12.5) N (%)
Treatment-related AEs Grade 1 (Safety and tolerability; [11]): 4 (50.0) N (%)
Treatment-related AEs Grade 2 (Safety and tolerability; [11]): 0 (0) N (%)
Treatment-related AEs Grade 3 (Safety and tolerability; [11]): 1 (12.5) N (%)
Treatment-related AEs Grade 4 (Safety and tolerability; [11]): 0 (0) N (%)
substrate of P-glycoprotein (P-glycoprotein): substrate
I-FABP change during treatment [1]: None of these markers changed significantly
LBP change during treatment [1]: None of these markers changed significantly
flagellin change during treatment [1]: None of these markers changed significantly
sCD14 change during treatment [1]: None of these markers changed significantly
time to reach steady-state plasma concentrations ([3]; healthy participants): 8 to 10 days
plasma half-life ([3]; in humans): 30 to 40 h
effect of administration with food on bioavailability ([3]; in vivo): increase
APRI, FIB-4 and enhanced liver fibrosis score ([4]; HIV-infected participants): decreases
sCD14 levels ([4]; HIV-positive participants (Study 202)): decreased
inhibition of CYP3A4 (CYP3A4 [5]): weak inhibitor
substrate of CYP3A4 (CYP3A4 [6]): substrate
bound to plasma proteins [7]: > 98%
substrate of CYP2C8 (CYP2C8): substrate
